Assay results taken from ChEMBL document CHEMBL4699545, “Non-cytotoxic 1,2,3-triazole tethered fused heterocyclic ring derivatives display Tax protein inhibition and impair HTLV-1 infected cells” (Bioorg Med Chem, 2020).
Activity calls are given as the source filed them. The rule behind the calls is not given here.

Legend:
MT2 [1] = test: Cytotoxicity against human MT2 cells infected with HTLV-1 assessed as reduction in metabolic activity at 20 uM incubated for 72 hrs in presence of resazurin by resazurin reduction method; type: functional, cell-based
How it was run: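 Reference etoposide at 20 µM (final, 0.5% DMSO) served as the positive control in the MT-2 resazurin screen. Cells were incubated 72 h, with 10 µM resazurin added for the last 4 h, and fluorescence read at 590 nm. Three independent days.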

MT2 [2] = test: Cell cycle arrest in human MT2 cells infected with HTLV-1 assessed as accumulation at G2/M phase at 20 uM incubated for 72 hrs by RNaseA/propidium iodide staining based FACSCalibur flow cytometry; type: functional
How it was run: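 Etoposide 20 µM used as reference in MT-2 cell cycle assay: 3 × 10⁵ cells/well, 72 h at 37 °C. Ethanol fixation (70%, overnight -20 °C), RNase A 30 min at 37 °C, then PI staining. 10,000 events acquired by flow cytometry and G0/G1, S and G2/M fractions modelled. Triplicate, mean ± SD.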

MT2 [3] = test: Cell cycle arrest in human MT2 cells infected with HTLV-1 assessed as accumulation at G2/M phase at 50 uM incubated for 72 hrs by RNaseA/propidium iodide staining based FACSCalibur flow cytometry; type: functional
How it was run: (§1)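 MT-2 cells (3 × 10⁵/well) exposed to compound (300 µM stock, 100 µl added to 500 µl cells) for 72 h at 37 °C, 5% CO₂. Cells were PBS-washed and fixed in ice-cold 70% ethanol overnight at -20 °C, then RNase A treated 30 min at 37 °C and PI stained. 10,000 events were acquired and phase percentages modelled. Triplicate, mean ± SD; one-way ANOVA/Tukey versus 0.5% DMSO.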

MT2 [4] = test: Cell cycle arrest in human MT2 cells infected with HTLV-1 assessed as accumulation at G0/G1 phase at 50 uM incubated for 72 hrs by RNaseA/propidium iodide staining based FACSCalibur flow cytometry; type: functional; how it was run: as §1
MT2 [5] = test: Cytotoxicity against human MT2 cells infected with HTLV-1 assessed as reduction in metabolic activity at 50 uM incubated for 72 hrs in presence of resazurin by resazurin reduction method relative to control; type: functional
How it was run: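 MT-2 cells incubated with compound at a final 50 µM in 0.5% DMSO for 72 h at 37 °C, 5% CO₂. Resazurin (10 µM) was added for the final 4 h and fluorescence read at 590 nm; medium-only wells gave background. RFU normalized between 0.5% DMSO (0) and 20 µM etoposide (100) controls. Three independent days.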

MT2 [6] = test: Cell cycle arrest in human MT2 cells infected with HTLV-1 assessed as accumulation at S phase at 50 uM incubated for 72 hrs by RNaseA/propidium iodide staining based FACSCalibur flow cytometry; type: functional; how it was run: as §1
Huh-7 = test: Cytotoxicity against human Huh-7 cells assessed as reduction in cell viability by measuring viability index at 50 uM after 72 hrs in presence of resazurin by resazurin reduction method; type: cell-based; settings: huh-7, 72 h
How it was run: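 Huh-7 cells (3.6 × 10⁴ cells/mL) were exposed to twofold serial dilutions in PBS, 10 points from 50 µM, for 72 h at 37 °C, 5% CO₂. Resazurin (10 µM) was added for the final 4 h and fluorescence read. Viability = RFU treated / mean RFU of 0.5% DMSO wells.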

MT2 [7] = test: Induction of apoptosis in human MT2 cells infected with HTLV-1 at 50 uM measured after 72 hrs by annexinV-Cy5/propidium iodide staining based FACSCalibur flow cytometry (reference value: 18.7 +/- 5.33 %); type: functional
How it was run: (§2)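 MT-2 cells (3 × 10⁵/well) were treated for 72 h at 37 °C, 5% CO₂, then stained with annexin-V Cy5/PI per kit. Within an FSC/SSC live-cell gate, total annexin-V⁺ cells (early PI⁻ plus late PI⁺) were counted by flow cytometry. 0.5% DMSO served as negative control and etoposide 20 µM as positive. Triplicate, mean ± SD, ANOVA/Tukey.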

MT2 [8] = test: Induction of apoptosis in human MT2 cells infected with HTLV-1 at 50 uM measured after 72 hrs by annexinV-Cy5/propidium iodide staining based FACSCalibur flow cytometry; type: functional, cell-based; how it was run: as §2
MT2 [9] = test: Induction of apoptosis in human MT2 cells infected with HTLV-1 assessed as activation of caspase-3/7 at 50 uM measured after 72 hrs by CellEvent caspase 3/7 green detection reagent based assay; type: functional, cell-based
How it was run: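 MT-2 cells (3 × 10⁵/well) were exposed to compound (300 µM stock, 100 µl into 500 µl) for 72 h at 37 °C, 5% CO₂. CellEvent caspase-3/7 green reagent was added for 45 min at room temperature in the dark. 10,000 events were acquired, and the percentage of active caspase-3/7⁺ cells was taken within an FSC/SSC live-cell gate. Triplicate, mean ± SD, ANOVA/Tukey versus 0.5% DMSO.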

[10] = Effect on HTLV-1 Tax expression in lentiviral pLVX-TET3G transduced human Jurkat LTR-GFP inducible Tax assessed as doxycyclin-treated GFP negative PI positive dead cells at 50 uM after 72 hrs by flow cytometry (reference value: 16.82 +/- 3.37 %)

SMILES | inhibition (MT2 [1]) | Activity (MT2 [2]) | Activity (MT2 [3]) | Activity (MT2 [4]) | inhibition at 50 µM (MT2 [5]) [%] | Activity (MT2 [6]) | Growth_index (Huh-7) | Activity (MT2 [7]) [%] | Activity (MT2 [8]) | Activity (MT2 [9]) | GFP-PI+ dead cells % [10] [%]
COc1cc([C@@H]2c3cc4c(cc3[C@@H](O[C@@H]3O[C@@H]5CO[C@@H](C)O[C@H]5[C@H](O)[C@H]3O)[C@H]3COC(=O)[C@H]23)OCO4)cc(OC)c1O | Active | inactive |  |  |  |  |  |  |  |  | 
O=C(Cn1cc(CSc2nc3ccccc3[nH]2)nn1)N1CCN(Cc2ccccc2)CC1 |  |  | inactive | inactive | ≥ 70 | inactive |  |  |  |  | 
Cc1cc(=O)oc2cc(OCc3cn(CC4CCN(Cc5ccccc5)CC4)nn3)ccc12 |  |  | inactive | inactive | ≥ 70 | inactive | 0.61 | 39.96 | Active | Active | 
COc1cc2ncnc(NCc3cn(CC4CCN(Cc5ccccc5)CC4)nn3)c2cc1OC |  |  | inactive | inactive | ≥ 70 | inactive | 0.65 |  | Active | Active | 
O=C1c2ccccc2C(=O)N1Cc1cn(CCNc2ccnc3cc(Cl)ccc23)nn1 |  |  |  |  | ≥ 70 | Active | 0.85 |  |  |  | 
COc1cc2ncnc(NCc3cn(CCNc4ccnc5cc(Cl)ccc45)nn3)c2cc1OC |  |  | inactive | inactive | ≥ 70 | inactive | 0 |  | Active | Active | 90.98
O=C(Cn1cc(CNc2ncnc3ccccc23)nn1)N1CCN(Cc2ccccc2)CC1 |  |  | inactive | inactive | ≥ 70 | inactive |  |  |  |  | 
Clc1ccc2c(NCCn3cc(CNc4ncnc5ccccc45)nn3)ccnc2c1 |  |  | inactive | inactive | ≥ 70 | inactive | 0 |  | Active | Active | 44.88
c1ccc(CN2CCC(Cn3cc(CNc4ncnc5ccccc45)nn3)CC2)cc1 |  |  | inactive | inactive | ≥ 70 | inactive |  |  |  |  | 
